# Laboratory results as given in ChEMBL document CHEMBL1139250, “2,6,9-Trisubstituted purine derivatives as protein A mimetics for the treatment of autoimmune diseases” (Bioorg Med Chem Lett, 2009).
# Activity calls are given as the source filed them. No cut-off for these calls is given here.
# System: Mus musculus
# Assay: Effect on oxazolone-induced delayed type hypersensitivity in mouse assessed as ear thickness at 50 mg/kg, iv after 7 days challenged with oxazolone on day 3
# Assay type: functional
# Procedure, shortened: (§1)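 Mice dosed intravenously with vehicle or test compound at 50 mg/kg on days 0, 1 and 2. Oxazolone (50 ll) applied to the right ear surface, first challenge day 3, second day 10. Ear thickness measured days 4–7 and 11–14; redness and crust formation also observed. Mice sacrificed day 14.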
row,Structure (SMILES),Activity
1,Nc1ccc(CCn2cnc3c(Nc4cccc(N)c4)ncnc32)cc1,0.19 mm
2,CN(Cc1cnc2nc(N)nc(N)c2n1)c1ccc(C(=O)N[C@@H](CCC(=O)O)C(=O)O)cc1 [METHOTREXATE],0.17 mm

# System: Mus musculus
# Assay: Effect on oxazolone-induced delayed type hypersensitivity in mouse assessed as ear thickness at 50 or 150 mg/kg, po after 7 days challenged with oxazolone on day 3
# Assay type: functional, organism-based
# Design: dose 150 mg/kg
# Procedure, shortened: (§2)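 Oxazolone DTH protocol: 50 ll oxazolone applied to the right ear surface, challenged day 3 and day 10. Ear thickness measured days 4–7 and 11–14. Compound given orally at 50 or 150 mg/kg daily from day 0 to day 13. Hydrocortisone served as comparator.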
row,Structure (SMILES),Activity
1,Nc1ccc(CCn2cnc3c(Nc4cccc(N)c4)ncnc32)cc1,Active

# System: Rattus norvegicus
# Assay: Reduction in synovitis damage in Freund's adjuvant-induced arthritis Lewis rat model at 25 mg/kg, iv after 21 days relative to control
# Assay type: functional
# Design: scale not given: the % may be the effect or the level left
# Procedure, shortened: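 Female Lewis rats; arthritis induced by footpad injection of lyophilized Mycobacterium butyricum in mineral oil, monitored for 3 weeks. Intravenous dosing on days −3, −2, −1 pre-adjuvant and days 10, 11, 12 post-adjuvant; body weight recorded. Arthritis (inflammatory) index derived from joint circumference in mm via a geometric formula; incidence and severity scored.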
row,Structure (SMILES),Activity
1,Nc1ccc(CCn2cnc3c(Nc4cccc(N)c4)ncnc32)cc1,25%
2,CN(Cc1cnc2nc(N)nc(N)c2n1)c1ccc(C(=O)N[C@@H](CCC(=O)O)C(=O)O)cc1 [METHOTREXATE],20%

# System: Rattus norvegicus
# Assay: Reduction in synovitis damage in Freund's adjuvant-induced arthritis Lewis rat model at 50 mg/kg, po after 21 days relative to control
# Assay type: functional
# Design: scale not given: the % may be the effect or the level left
row,Structure (SMILES),Activity
1,Nc1ccc(CCn2cnc3c(Nc4cccc(N)c4)ncnc32)cc1,30%

# Organism: Homo sapiens
# Assay: (§3) Displacement of protein A from human IgG antibody by competitive ELISA
# Procedure, shortened: (§4)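 Competitive ELISA in which test compounds compete with protein A for binding to human IgG; IC50 determined in PBS.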
row,Activity,Structure (SMILES)
1,inactive,COc1cccc(Nc2ncnc3c2ncn3CCc2ccc(N)cc2)c1
2,inactive,Nc1ccc(CCn2cnc3c(NC4CCNC4)ncnc32)cc1 (configuration not stated)
3,inactive,Nc1ccc(CCn2cnc3c(Nc4cccc(F)c4)ncnc32)cc1
4,inactive,Nc1cccc(Nc2ncnc3c2ncn3CCc2ccc(O)cc2)c1
5,inactive,Nc1ccc(CCn2cnc3c(N4CCNCC4)ncnc32)cc1
6,inactive,Nc1ccc(CCn2cnc3c(Nc4cccc(N)c4)nc(F)nc32)cc1
7,inactive,Nc1ccc(CCn2cnc3c(NC4CCCC(N)C4)ncnc32)cc1 (configuration not stated)
8,inactive,NCCNc1nc(Nc2cccc(N)c2)c2ncn(CCc3ccc(N)cc3)c2n1
9,inactive,Nc1ccc(CCn2cnc3c(NCC4CCCNC4)ncnc32)cc1 (configuration not stated)
10,inactive,Nc1ccc(CCn2cnc3c(Nc4cccc(N)c4)nc(NCCCCO)nc32)cc1

# Molecular target: not listed separately
# Assay: as §3
# Procedure, shortened: as §4
row,IC50,Structure (SMILES)
1,600 nM,Nc1cccc(Nc2ncnc3c2ncn3CCc2ccc(F)cc2)c1
2,5100 nM,Nc1cccc(CCn2cnc3c(Nc4cccc(N)c4)ncnc32)c1
3,64000 nM,Nc1ccc(CCn2cnc3c(Nc4cccc(N)c4)nc(NCCO)nc32)cc1
4,3600 nM,Nc1cccc(Nc2ncnc3c2ncn3CCc2ccc(Cl)cc2)c1
5,14000 nM,CC(Nc1nc(Nc2cccc(N)c2)c2ncn(CCc3ccc(N)cc3)c2n1)c1cccc(N)c1 (configuration not stated)
6,400 nM,Nc1cccc(Nc2ncnc3c2ncn3CC2CC2)c1
7,2300 nM,Nc1ccc(CCn2cnc3c(Nc4cccc(N)c4)nc(NC4CCC4)nc32)cc1
8,200 nM,Nc1cccc(Nc2ncnc3c2ncn3CCOc2ccccc2)c1
9,200 nM,Nc1ccc(CCn2cnc3c(Nc4cccc(N)c4)nc(NC4CCCC4)nc32)cc1
10,1500 nM,Cc1ccc(CCn2cnc3c(Nc4cccc(N)c4)ncnc32)cc1
11,2300 nM,Nc1cccc(Nc2ncnc3c2ncn3CCc2ccccc2)c1
12,4800 nM,Nc1ccc(CCn2cnc3c(Nc4cccc(N)c4)nc(NCCCCCCO)nc32)cc1
13,1000 nM,Nc1ccc(CCn2cnc3c(Nc4cccc(N)c4)ncnc32)cc1
14,1700 nM,Nc1cccc(Nc2ncnc3c2ncn3Cc2ccc(F)cc2)c1
15,500 nM,Nc1cccc(Nc2ncnc3c2ncn3Cc2ccc(Cl)cc2)c1
16,600 nM,Nc1cccc(Nc2ncnc3c2ncn3CCCOc2ccccc2)c1
17,1800 nM,Nc1cccc(Nc2ncnc3c2ncn3Cc2cccc(F)c2)c1

row,IC50,Structure (SMILES)
1,400 nM,Nc1cccc(Nc2ncnc3c2ncn3Cc2cccc(Cl)c2)c1
2,1800 nM,Nc1ccc(CCn2cnc3c(Nc4cccc(N)c4)nc(NCc4ccccc4)nc32)cc1
3,200 nM,CC(c1cccc(F)c1)n1cnc2c(Nc3cccc(N)c3)ncnc21 (configuration not stated)
4,500 nM,Nc1cccc(Nc2ncnc3c2ncn3CCOc2ccc(Cl)cc2)c1
5,9000 nM,Nc1ccc(CCn2cnc3c(Nc4cccc(N)c4)nc(NC4CCCCC4)nc32)cc1
6,12500 nM,Nc1cccc(Nc2ncnc3c2ncn3CCc2ccc3ccccc3c2)c1
7,1100 nM,CC(C)Nc1nc(Nc2cccc(N)c2)c2ncn(CCc3ccc(N)cc3)c2n1
8,200 nM,Nc1ccc(Cn2cnc3c(Nc4cccc(N)c4)ncnc32)cc1
9,600 nM,Nc1ccc(CCn2cnc3c(Nc4cccc(N)c4)nc(NCC4CC4)nc32)cc1
10,500 nM,Nc1cccc(Nc2ncnc3c2ncn3CCc2cccc(F)c2)c1
11,13000 nM,Nc1ccc(CCn2cnc3c(Nc4cccc(N)c4)nc(NC4CC4)nc32)cc1
12,300 nM,COC(=O)c1ccc(Cn2cnc3c(Nc4cccc(N)c4)ncnc32)cc1
13,300 nM,Nc1cccc(Nc2ncnc3c2ncn3CCOc2ccc(F)cc2)c1
14,13000 nM,Nc1ccc(CCn2cnc3c(Nc4cccc(N)c4)nc(N)nc32)cc1
15,22000 nM,CC(C)CNc1nc(Nc2cccc(N)c2)c2ncn(CCc3ccc(N)cc3)c2n1
16,6000 nM,CC(C)(C)CNc1nc(Nc2cccc(N)c2)c2ncn(CCc3ccc(N)cc3)c2n1

# System: Mus musculus
# Assay: Effect on oxazolone-induced delayed type hypersensitivity in mouse assessed as ear thickness at 50 mg/kg, iv after 14 days challenged with oxazolone on day 10
# Assay type: functional
# Procedure, shortened: as §1
row,Structure (SMILES),Activity
1,Nc1ccc(CCn2cnc3c(Nc4cccc(N)c4)ncnc32)cc1,0.56 mm
2,CN(Cc1cnc2nc(N)nc(N)c2n1)c1ccc(C(=O)N[C@@H](CCC(=O)O)C(=O)O)cc1 [METHOTREXATE],0.46 mm

# System: Mus musculus
# Assay: Effect on oxazolone-induced delayed type hypersensitivity in mouse assessed as ear thickness at 50 or 150 mg/kg, po after 14 days challenged with oxazolone on day 10
# Assay type: functional, organism-based
# Design: dose 150 mg/kg
# Procedure, shortened: as §2
row,Structure (SMILES),Activity
1,Nc1ccc(CCn2cnc3c(Nc4cccc(N)c4)ncnc32)cc1,Active
